Activity calls are given as the source filed them. Unless noted, the rule behind the calls is not given here.
What was measured:
Saccharomyces cerevisiae [1] = assay: Upregulation of HSP26 gene expression in delta snq2, delta pdr5 and delta erg6 knock out yeast YRP1 at 25 µM after 2 hrs by high-density oligonucleotide array; format: functional, organism-based
Outline: (§1)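 Drug-sensitized yeast strain grown to late logarithmic phase, then exposed to 25 μM inhibitor for 2 h. Polyadenylated mRNA was isolated and converted to biotin-labeled cRNA, which was hybridized to a set of four arrays carrying over 260,000 25-nucleotide oligomers. Transcripts changing more than twofold were scored, from triplicate hybridizations in each of two independent experiments.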

Saccharomyces cerevisiae [2] = assay: Decrease in RPL4A mRNA level in delta snq2, delta pdr5 and delta erg6 knock out yeast YRP1 at 25 µM after 2 hrs by high-density oligonucleotide array; format: functional
Outline: (§2)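 Drug-sensitized S. cerevisiae cultures grown to late logarithmic phase, then exposed to 25 μM inhibitor for 2 h. Polyadenylated mRNA isolated, converted to biotin-labeled cRNA and hybridized to a set of four high-density arrays carrying more than 260,000 25-nucleotide oligomers. Transcripts scored as changed when they shifted more than twofold in triplicate hybridizations for each of two independent experiments.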

Saccharomyces cerevisiae [3] = assay: Downregulation of HTB2 mRNA expression in delta snq2, delta pdr5 and delta erg6 knock out yeast YRP1 at 25 µM after 2 hrs by high-density oligonucleotide array; format: functional, organism-based; details: 25 M; outline: as §2
Saccharomyces cerevisiae [4] = assay: Downregulation of EGT2 mRNA expression in delta snq2, delta pdr5 and delta erg6 knock out yeast YRP1 at 25 µM after 2 hrs by high-density oligonucleotide array; format: functional, organism-based; details: 25 M; outline: as §2
Saccharomyces cerevisiae [5] = assay: Induction of PGM2 gene expression in delta snq2, delta pdr5 and delta erg6 knock out yeast YRP1 at 25 µM after 2 hrs by high-density oligonucleotide array; format: functional, organism-based; details: 25 M; outline: as §1
Saccharomyces cerevisiae [6] = assay: Induction of ALD4 gene expression in delta snq2, delta pdr5 and delta erg6 knock out yeast YRP1 at 25 µM after 2 hrs by high-density oligonucleotide array; format: functional, organism-based; details: 25 M; outline: as §2
Saccharomyces cerevisiae [7] = assay: Downregulation of HTA2 mRNA expression in delta snq2, delta pdr5 and delta erg6 knock out yeast YRP1 at 25 µM after 2 hrs by high-density oligonucleotide array; format: functional, organism-based; outline: as §2
Saccharomyces cerevisiae [8] = assay: Effect on YGR043C gene expression in delta snq2, delta pdr5 and delta erg6 knock out yeast YRP1 assessed as change in mRNA level at 25 µM after 2 hrs by high-density oligonucleotide array; format: functional, organism-based; outline: as §2
Saccharomyces cerevisiae [9] = assay: Effect on FAR1 gene expression in delta snq2, delta pdr5 and delta erg6 knock out yeast YRP1 assessed as change in mRNA level at 25 µM after 2 hrs by high-density oligonucleotide array; format: functional, organism-based; outline: as §2
Saccharomyces cerevisiae [10] = assay: Increase in PHO5 mRNA level in delta snq2, delta pdr5 and delta erg6 knock out yeast YRP1 at 25 µM after 2 hrs by high-density oligonucleotide array; format: functional, organism-based; outline: as §2
Saccharomyces cerevisiae [11] = assay: Effect on HAC1 gene expression in delta snq2, delta pdr5 and delta erg6 knock out yeast YRP1 assessed as change in mRNA level at 25 µM after 2 hrs by high-density oligonucleotide array; format: functional, organism-based; outline: as §2
Saccharomyces cerevisiae [12] = assay: Upregulation of SSE2 gene expression in delta snq2, delta pdr5 and delta erg6 knock out yeast YRP1 at 25 µM after 2 hrs by high-density oligonucleotide array; format: functional, organism-based; details: 25 M; outline: as §1
Saccharomyces cerevisiae [13] = assay: Downregulation of CLB1 mRNA expression in delta snq2, delta pdr5 and delta erg6 knock out yeast YRP1 at 25 µM after 2 hrs by high-density oligonucleotide array; format: functional, organism-based; details: 25 M; outline: as §2
Saccharomyces cerevisiae [14] = assay: Effect on YER037w gene expression in delta snq2, delta pdr5 and delta erg6 knock out yeast YRP1 bearing cdc28-4 mutant allele assessed as change in mRNA level at 25 µM after 2 hrs by high-density oligonucleotide array; format: functional, organism-based
Saccharomyces cerevisiae [15] = assay: Effect on YDR281C gene expression in delta snq2, delta pdr5 and delta erg6 knock out yeast YRP1 bearing cdc28-4 mutant allele assessed as change in mRNA level at 25 µM after 2 hrs by high-density oligonucleotide array; format: functional, organism-based
Saccharomyces cerevisiae [16] = assay: Induction of YAL061W gene expression in delta snq2, delta pdr5 and delta erg6 knock out yeast YRP1 at 25 µM after 2 hrs by high-density oligonucleotide array; format: functional, organism-based; details: 25 M; outline: as §1
Saccharomyces cerevisiae [17] = assay: Effect on YGL179C gene expression in delta snq2, delta pdr5 and delta erg6 knock out yeast YRP1 assessed as change in mRNA level at 25 µM after 2 hrs by high-density oligonucleotide array; format: functional, organism-based; details: 25 M; outline: as §2
Saccharomyces cerevisiae [18] = assay: Down regulation of CLB2 mRNA expression in delta snq2, delta pdr5 and delta erg6 knock out yeast YRP1 assessed as change in mRNA level at 25 µM after 2 hrs by high-density oligonucleotide array; format: functional, organism-based; outline: as §2
Saccharomyces cerevisiae [19] = assay: Induction of YPR184W gene expression in delta snq2, delta pdr5 and delta erg6 knock out yeast YRP1 at 25 µM after 2 hrs by high-density oligonucleotide array; format: functional, organism-based; outline: as §1
Saccharomyces cerevisiae [20] = assay: Effect on YGL121C gene expression in delta snq2, delta pdr5 and delta erg6 knock out yeast YRP1 bearing cdc28-4 mutant allele assessed as change in mRNA level at 25 µM after 2 hrs by high-density oligonucleotide array; format: functional, organism-based; details: 25 M
Saccharomyces cerevisiae [21] = assay: Effect on YKL071W gene expression in delta snq2, delta pdr5 and delta erg6 knock out yeast YRP1 bearing cdc28-4 mutant allele assessed as change in mRNA level at 25 µM after 2 hrs by high-density oligonucleotide array; format: functional, organism-based
Saccharomyces cerevisiae [22] = assay: Effect on YCL009c gene expression in delta snq2, delta pdr5 and delta erg6 knock out yeast YRP1 bearing cdc28-4 mutant allele assessed as change in mRNA level at 25 µM after 2 hrs by high-density oligonucleotide array; format: functional, organism-based
Saccharomyces cerevisiae [23] = assay: Induction of PFK26 gene expression in delta snq2, delta pdr5 and delta erg6 knock out yeast YRP1 at 25 µM after 2 hrs by high-density oligonucleotide array; format: functional, organism-based; details: 25 M; outline: as §1
Saccharomyces cerevisiae [24] = assay: Upregulation of HSP82 gene expression in delta snq2, delta pdr5 and delta erg6 knock out yeast YRP1 at 25 µM after 2 hrs by high-density oligonucleotide array; format: functional, organism-based; outline: as §1
Saccharomyces cerevisiae [25] = assay: Effect on ZMS1 gene expression in delta snq2, delta pdr5 and delta erg6 knock out yeast YRP1 bearing cdc28-4 mutant allele assessed as change in mRNA level at 25 µM after 2 hrs by high-density oligonucleotide array; format: functional, organism-based; details: 25 M
Saccharomyces cerevisiae [26] = assay: Upregulation of GSC2 gene expression in delta snq2, delta pdr5 and delta erg6 knock out yeast YRP1 at 25 µM after 2 hrs by high-density oligonucleotide array; format: functional, organism-based; details: 25 M; outline: as §1
Saccharomyces cerevisiae [27] = assay: Induction of GPH1 gene expression in delta snq2, delta pdr5 and delta erg6 knock out yeast YRP1 bearing cdc28-4 mutant allele at 25 µM after 2 hrs by high-density oligonucleotide array; format: functional, organism-based; details: 25 M
Outline: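 cdc28-4 temperature-sensitive strain and its isogenic wild type were profiled at the permissive temperature of 25°C. Polyadenylated mRNA was converted to biotin-labeled cRNA and hybridized to high-density oligonucleotide arrays. Transcripts changing more than twofold were scored, from triplicate hybridizations of RNA from a single experiment.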

Saccharomyces cerevisiae [28] = assay: Upregulation of HSP30 gene expression in delta snq2, delta pdr5 and delta erg6 knock out yeast YRP1 at 25 µM after 2 hrs by high-density oligonucleotide array; format: functional, organism-based; details: 25 M; outline: as §1
Saccharomyces cerevisiae [29] = assay: Growth inhibition of delta snq2, delta pdr5 and delta erg6 knock out yeast YRP1 assessed as synchronization by FACS analysis; format: functional, organism-based
Saccharomyces cerevisiae [30] = assay: Growth inhibition of delta snq2, delta pdr5 and delta erg6 knock out yeast YRP1 assessed as induction of uniform arrest morphology; format: functional, organism-based
Saccharomyces cerevisiae [31] = assay: Upregulation of PDR10 gene expression in delta snq2, delta pdr5 and delta erg6 knock out yeast YRP1 at 25 µM after 2 hrs by high-density oligonucleotide array; format: functional, organism-based; details: 25 M; outline: as §1

CC(C)n1cnc2/c(=N/c3cccc(Cl)c3)nc(NCCO)[nH]c21
Activity (Saccharomyces cerevisiae [1]): Active | fold change (FC) (Saccharomyces cerevisiae [2]): 3 | Activity (Saccharomyces cerevisiae [3]): Active | Activity (Saccharomyces cerevisiae [4]): Active | Activity (Saccharomyces cerevisiae [5]): Active | Activity (Saccharomyces cerevisiae [6]): Active | Activity (Saccharomyces cerevisiae [7]): Active | Activity (Saccharomyces cerevisiae [8]): Active | Activity (Saccharomyces cerevisiae [9]): Active | Activity (Saccharomyces cerevisiae [10]): Active | Activity (Saccharomyces cerevisiae [11]): Active | Activity (Saccharomyces cerevisiae [12]): Active | Activity (Saccharomyces cerevisiae [13]): Active | Activity (Saccharomyces cerevisiae [14]): Active | Activity (Saccharomyces cerevisiae [15]): Active | Activity (Saccharomyces cerevisiae [16]): Active | Activity (Saccharomyces cerevisiae [17]): Active | Activity (Saccharomyces cerevisiae [18]): Active | Activity (Saccharomyces cerevisiae [19]): Active | Activity (Saccharomyces cerevisiae [20]): Active | Activity (Saccharomyces cerevisiae [21]): Active | Activity (Saccharomyces cerevisiae [22]): Active | Activity (Saccharomyces cerevisiae [23]): Active | Activity (Saccharomyces cerevisiae [24]): Active | Activity (Saccharomyces cerevisiae [25]): Active | Activity (Saccharomyces cerevisiae [26]): Active | Activity (Saccharomyces cerevisiae [27]): Active | Activity (Saccharomyces cerevisiae [28]): Active | Activity (Saccharomyces cerevisiae [29]): inactive | Activity (Saccharomyces cerevisiae [30]): inactive | Activity (Saccharomyces cerevisiae [31]): Active

CN1CC[C@H](c2c(O)cc(O)c3c(=O)cc(-c4ccccc4Cl)oc23)[C@H](O)C1 [ALVOCIDIB]
Activity (Saccharomyces cerevisiae [1]): Active | fold change (FC) (Saccharomyces cerevisiae [2]): 3 | Activity (Saccharomyces cerevisiae [3]): Active | Activity (Saccharomyces cerevisiae [4]): Active | Activity (Saccharomyces cerevisiae [5]): Active | Activity (Saccharomyces cerevisiae [6]): Active | Activity (Saccharomyces cerevisiae [7]): Active | Activity (Saccharomyces cerevisiae [8]): Active | Activity (Saccharomyces cerevisiae [9]): Active | Activity (Saccharomyces cerevisiae [10]): Active | Activity (Saccharomyces cerevisiae [11]): Active | Activity (Saccharomyces cerevisiae [12]): Active | Activity (Saccharomyces cerevisiae [13]): Active | Activity (Saccharomyces cerevisiae [14]): Active | Activity (Saccharomyces cerevisiae [15]): Active | Activity (Saccharomyces cerevisiae [16]): Active | Activity (Saccharomyces cerevisiae [17]): Active | Activity (Saccharomyces cerevisiae [18]): Active | Activity (Saccharomyces cerevisiae [19]): Active | Activity (Saccharomyces cerevisiae [20]): Active | Activity (Saccharomyces cerevisiae [21]): Active | Activity (Saccharomyces cerevisiae [22]): Active | Activity (Saccharomyces cerevisiae [23]): Active | Activity (Saccharomyces cerevisiae [24]): Active | Activity (Saccharomyces cerevisiae [25]): Active | Activity (Saccharomyces cerevisiae [26]): Active | Activity (Saccharomyces cerevisiae [27]): Active | Activity (Saccharomyces cerevisiae [28]): Active | Activity (Saccharomyces cerevisiae [29]): inactive | Activity (Saccharomyces cerevisiae [30]): inactive | Activity (Saccharomyces cerevisiae [31]): Active
